Reference: ChEMBL document CHEMBL1759867, “Evaluation of dihydropyrimidin-(2H)-one analogues and rhodanine derivatives as tyrosinase inhibitors” (Bioorg Med Chem Lett, 2011)
pIC50: −log10 of the molar value. The source made the active and inactive calls. The rule behind the calls is not given here.

target: T1, Tyrosinase (Agaricus bisporus) (UniProt O42713); test: Inhibition of diphenolase activity of mushroom tyrosinase at 50 mM preincubated with compound for 10 mins before addition of L-DOPA as substrate by spectrophotometric analysis
T1 sequence (whole entry): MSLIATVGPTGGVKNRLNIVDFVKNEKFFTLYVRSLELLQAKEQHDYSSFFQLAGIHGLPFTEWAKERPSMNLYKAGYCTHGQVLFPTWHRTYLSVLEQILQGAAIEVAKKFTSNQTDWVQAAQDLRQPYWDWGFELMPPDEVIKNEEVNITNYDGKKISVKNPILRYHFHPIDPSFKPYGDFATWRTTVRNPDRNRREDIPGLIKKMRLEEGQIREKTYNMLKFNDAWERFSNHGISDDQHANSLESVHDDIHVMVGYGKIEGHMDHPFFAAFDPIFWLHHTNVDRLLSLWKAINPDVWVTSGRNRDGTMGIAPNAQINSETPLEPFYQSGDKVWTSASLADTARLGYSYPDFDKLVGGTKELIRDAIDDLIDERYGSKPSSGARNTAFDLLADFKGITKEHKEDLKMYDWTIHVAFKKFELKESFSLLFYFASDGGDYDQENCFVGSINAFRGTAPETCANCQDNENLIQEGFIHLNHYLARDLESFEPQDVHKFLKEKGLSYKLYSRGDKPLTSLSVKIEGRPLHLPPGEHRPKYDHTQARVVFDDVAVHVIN
Procedure, shortened: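 Mushroom tyrosinase diphenolase activity was measured on L-DOPA at 25 °C. Compounds were scored for activity at a single fixed concentration.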

Row | Compound | inhibition
1 | CC(=O)C1=C(C)NC(=O)NC1c1ccccc1 (configuration not stated) | inactive
2 | COc1cc(C2NC(=O)NC(C)=C2C(C)=O)ccc1O (configuration not stated) | inactive
3 | CC(=O)C1=C(C)NC(=O)NC1c1ccccc1O (configuration not stated) | inactive
4 | CC(=O)C1=C(C)NC(=O)NC1c1ccc(O)cc1 (configuration not stated) | inactive
5 | CCO/N=C(\C)C1=C(C)NC(=O)NC1CC (configuration not stated) | inactive
6 | COc1ccc(C2NC(=O)NC(C)=C2C(C)=O)cc1 (configuration not stated) | inactive
7 | CCC1NC(=O)NC(C)=C1C(C)=O (configuration not stated) | inactive

target: T2, Tyrosinase (Agaricus bisporus, UniProt O42713); test: Inhibition of diphenolase activity of mushroom tyrosinase preincubated with compound for 10 mins before addition of L-DOPA as substrate by spectrophotometric analysis
T2 sequence (O42713 whole entry): T1 sequence (whole entry)
Procedure, shortened: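 Diphenolase activity of mushroom tyrosinase was measured with L-DOPA as substrate at 25 °C. IC50 was taken from logarithmic concentration–inhibition curves of at least eight points, as the mean of three experiments.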

Row | Compound | pIC50
8 | CC(=O)C1=C(C)NC(=S)NC1c1ccccc1O (configuration not stated) | 1.79
9 | CCC1NC(=S)NC(C)=C1C(C)=O (configuration not stated) | 1.97
10 | O=C1NC(=S)S/C1=C\c1ccccc1O | 2.02
11 | O=C1NC(=S)S/C1=C\c1ccc(O)cc1 | 2.00
12 | COc1cc(C2NC(=S)NC(C)=C2C(C)=O)ccc1O (configuration not stated) | 1.70
13 | COc1cc(/C=C2\SC(=S)NC2=O)ccc1O | 1.96
14 | O=C1NC(=S)S/C1=C\c1ccc(OCCO)cc1 | 3.25
15 | O=C1NC(=S)S/C1=C\c1ccc(OCCO)c(OCCO)c1 | 2.24
16 | COc1ccc(C2NC(=S)NC(C)=C2C(C)=O)cc1 (configuration not stated) | 1.60
17 | CC(=O)C1=C(C)NC(=S)NC1c1ccc(O)cc1 (configuration not stated) | 1.91
